Results on twelve compounds are retold here after ChEMBL document CHEMBL3813596, “Conformational Constraint of the Glycerol Moiety of Lysophosphatidylserine Affords Compounds with Receptor Subtype Selectivity” (J Med Chem, 2016).

Activity calls are given as the source filed them. The rule behind the calls is not given here.

Assay [1] concerns the target Putative P2Y purinoceptor 10 (Mus musculus) (UniProt Q8BFU7). Description: Intrinsic activity at mouse P2Y10 receptor expressed in HEK293A cells after 1.5 hrs by alkaline phosphatase tagged-TGFalpha shedding assay relative to diF-C3-ph-o-O-C11. The assay is classed as cell-based. As to conditions: HEK293-A. In a few lines: (§1)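 It is a dimensionless estimate of agonist activity. The GPR34 assay used HEK293A cells with chimeric Gαq/i1 and a 1.5 h incubation; the P2Y10 assay used HEK293A cells.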

For assay [2] the target is unchanged. Description: (§2) Agonist activity at mouse P2Y10 receptor expressed in HEK293A cells after 1.5 hrs by alkaline phosphatase tagged-TGFalpha shedding assay. The assay is classed as cell-based. Conditions: HEK293-A. In a few lines:
(§3)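 Transient transfection of HEK293 cells with AP-TGFα plus the mouse receptor. For GPR34, HEK293A cells also got a chimeric Gαq/i1 subunit; P2Y10 was run in HEK293A and GPR174 in HEK293FT. Cells were seeded 24 h post-transfection in 5 mM HEPES (pH 7.4) HBSS onto serial 3.2-fold compound dilutions (top final 32 μM or lower, limited by mock-cell signal). Ki16425 was present, and incubation ran 1.5 h.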

The target in assay [3] is Putative P2Y purinoceptor 10 (Mus musculus, UniProt Q8BFU7). The assay is described as §2. Format: cell-based, HEK293-A. Summed up: as §3
Assay [4] has as its target Probable G-protein coupled receptor 34 (Mus musculus) (UniProt Q9R1K6). Description: Intrinsic activity at mouse GPR34 expressed in HEK293A cells cotransfected with chimeric Galphaq/il after 1.5 hrs by alkaline phosphatase tagged-TGFalpha shedding assay relative to O-(Hydroxy(((2R,3R)-2-(((3-(2-((3-phenoxybenzyl)oxy)phenyl)-propanoyl)oxy)methyl)tetrahydro-2H-pyran-3-yl)oxy)phosphoryl)-L-serine. The assay is classed as cell-based. As to conditions: HEK293-A. In a few lines: as §1

The target is the same in assay [5]. Description: Agonist activity at mouse GPR34 expressed in HEK293A cells cotransfected with chimeric Galphaq/il assessed as increase in intracellular calcium levels at 1 uM measured after 35 secs by calcium 5 dye based fluorescence microplate reader method in presence of probenecid. The assay is classed as functional, cell-based. As to conditions: HEK293-A. In a few lines:
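HEK293A cells were transfected with mouse GPR34 and Gαq/i1 plasmids, with empty vector plus Gαq/i1 as mock. After 24 h they were seeded in serum-free DMEM at 5 × 10^5 cells/mL for another 24 h. Cells were loaded with Calcium 5 dye for 1 h with 2.5 mM probenecid and given compound at 1 μM or 100 nM near 35 s. Fluorescence was recorded by plate reader, with SD of triplicates.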

Assay [6] has the same target. Description: (§4) Agonist activity at mouse GPR34 expressed in HEK293A cells cotransfected with chimeric Galphaq/il after 1.5 hrs by alkaline phosphatase tagged-TGFalpha shedding assay. Conditions: HEK293-A. The assay is classed as cell-based.
The target of assay [7] is Probable G-protein coupled receptor 34 (Mus musculus, UniProt Q9R1K6). Described as §4. Format: cell-based, HEK293-A.
A further assay has as its system HEK293-A. Description: Selectivity ratio of EC50 for mouse P2Y10 receptor expressed in HEK293A cells to EC50 for mouse GPR34 expressed in HEK293A cells. The assay is classed as cell-based.
Assay [8] has as its target Probable G-protein coupled receptor 174 (Mus musculus) (UniProt Q3U507). Description: Agonist activity at mouse GPR174 expressed in HEK293FT cells after 1.5 hrs by alkaline phosphatase tagged-TGFalpha shedding assay. Format: cell-based. Summed up:
as §3

Assay [9] concerns the target Putative P2Y purinoceptor 10 (Mus musculus) (UniProt Q8BFU7). Nature of the assay: Agonist activity at mouse P2Y10 receptor expressed in rat McA-RH7777 cells assessed as induction of actin stress fiber formation at 100 nM after 30 mins by Alexa fluor 594-labelled phalloidin/DAPI staining based fluorescence microscopy. The assay is classed as cell-based. In a few lines:
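McA-RH7777 rat hepatoma cells stably expressing mouse P2Y10, or mock-infected, seeded on collagen I at 2.5 × 10^4 cells/well, grown 24 h in 10% FBS DMEM. Serum-starved 1 h in 0.01% BSA DMEM, stimulated 30 min. Fixed in 4% paraformaldehyde, Triton X-100 permeabilised, stained 1 h with Alexa 594-phalloidin (1.5 μg/mL) and DAPI (1 μg/mL). Scored by fluorescence imaging.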

Chain of Putative P2Y purinoceptor 10 (Q8BFU7 whole entry): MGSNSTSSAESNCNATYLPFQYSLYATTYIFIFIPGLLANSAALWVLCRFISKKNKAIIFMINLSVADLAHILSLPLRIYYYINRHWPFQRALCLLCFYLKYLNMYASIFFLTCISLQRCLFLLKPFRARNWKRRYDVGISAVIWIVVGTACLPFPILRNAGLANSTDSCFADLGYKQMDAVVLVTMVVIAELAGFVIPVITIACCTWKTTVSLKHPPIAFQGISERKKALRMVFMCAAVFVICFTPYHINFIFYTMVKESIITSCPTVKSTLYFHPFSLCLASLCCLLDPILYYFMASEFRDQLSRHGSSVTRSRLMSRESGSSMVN
Chain of Putative P2Y purinoceptor 10 (Mus musculus) (Q8BFU7 whole entry): as above
Chain of Probable G-protein coupled receptor 34 (Mus musculus) (Q9R1K6 whole entry): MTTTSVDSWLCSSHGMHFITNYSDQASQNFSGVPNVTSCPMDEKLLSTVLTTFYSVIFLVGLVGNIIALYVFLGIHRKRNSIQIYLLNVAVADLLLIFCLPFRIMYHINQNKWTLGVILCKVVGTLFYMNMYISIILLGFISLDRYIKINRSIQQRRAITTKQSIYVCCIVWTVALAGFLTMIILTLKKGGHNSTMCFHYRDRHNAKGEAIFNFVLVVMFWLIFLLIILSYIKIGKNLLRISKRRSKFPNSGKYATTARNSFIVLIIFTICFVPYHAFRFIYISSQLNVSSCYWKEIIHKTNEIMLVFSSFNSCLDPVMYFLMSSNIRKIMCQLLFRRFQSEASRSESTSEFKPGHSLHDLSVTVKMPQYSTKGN
Chain of Probable G-protein coupled receptor 34 (Q9R1K6 whole entry): as above
Chain of Probable G-protein coupled receptor 174 (Mus musculus) (Q3U507 whole entry): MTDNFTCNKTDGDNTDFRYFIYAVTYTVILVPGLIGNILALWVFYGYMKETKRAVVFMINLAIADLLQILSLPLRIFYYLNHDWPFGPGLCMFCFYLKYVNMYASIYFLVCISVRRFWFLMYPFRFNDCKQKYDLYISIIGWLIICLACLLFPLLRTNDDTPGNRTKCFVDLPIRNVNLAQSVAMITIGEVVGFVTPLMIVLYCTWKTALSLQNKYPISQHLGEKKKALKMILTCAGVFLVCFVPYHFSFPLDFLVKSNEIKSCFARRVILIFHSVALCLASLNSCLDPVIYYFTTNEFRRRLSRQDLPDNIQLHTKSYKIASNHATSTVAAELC

Turning to `Cc1ccc(Oc2cccc(COc3ccccc3CCC(=O)OC[C@H]3OCCC[C@H]3OP(=O)(O)OC[C@H](N)C(=O)O)c2)cc1`, the Intrinsic activity result in [1] is “inactive”. Further, the Emax entry in [2] was “inactive”. Also, the EC50 in [3] (read-out: EC50) is above 1000 nM; in assay [7] (read-out: EC50) it was 36 nM. In assay [4], this compound registered an Intrinsic activity of 3.6. Besides, the result in [5] was Active. For the same compound, in assay [6], the Emax stood at 15.2%.

As for `N[C@@H](COP(=O)(O)O[C@@H]1CCCO[C@@H]1COC(=O)CCc1ccccc1OCc1cccc(Oc2ccccc2)c1)C(=O)O`, the Intrinsic activity entry in assay [1] was “inactive”. Further, the Ratio EC50 in the assay on HEK293-A was found to be 100. Besides, the Emax result in assay [2] is “inactive”. Moreover, the EC50 in [3] (read-out: EC50) is above 1000 nM; in assay [7] (read-out: EC50), 140 nM. Moreover, the outcome in assay [8] and in assay [9] was inactive. In addition, the outcome in assay [5] was Active. In assay [6], this compound registered a maximum response (Emax) of 14.8%.

As to `CCCCCCCCCCCOc1ccccc1CCC(=O)OC[C@H]1OCC=C[C@H]1OP(=O)(O)OC[C@H](N)C(=O)O`, the Intrinsic activity in assay [1] was determined as 0.05. In assay [2], this compound showed an Emax of 12.4%. Further, the EC50 in assay [3] (read-out: EC50) was determined as 42 nM; in assay [7] (read-out: EC50) it was 510 nM. For the same compound, the outcome in assay [9] was Active.

Take `CCCCCCCCCCCOc1ccccc1CCC(=O)OC[C@H]1OCC=C[C@@H]1OP(=O)(O)OC[C@H](N)C(=O)O`: the Intrinsic activity in [1] was 0.071. For the same compound, the Emax in assay [2] was 7.6%. Also, the EC50 in assay [3] (read-out: EC50) is 17 nM; in assay [7] (hek293-a), “Not Active”. Besides, the outcome in assay [9] was Active.

As to `N[C@@H](COP(=O)(O)OC[C@H]1OCCC[C@H]1OC(=O)CCc1ccccc1OCc1cccc(Oc2ccc(Cl)cc2)c1)C(=O)O`, the Intrinsic activity entry in assay [1] is “inactive”. In assay [2], the Emax entry was “inactive”. Further, the values for the EC50 in assay [3] (read-out: EC50) and in assay [7] (read-out: EC50) were above 1000 nM and 120 nM, respectively. The compound also came in with an Intrinsic activity in assay [4] of 1.2. For the same compound, in assay [5], the outcome was Active. In [6], the Emax came out at 15.1%.

`CCCCCCCC/C=C\CCCCCCCC(=O)OC[C@@H](O)COP(=O)(O)OC[C@H](N)C(=O)O`: the Intrinsic activity in assay [1] turned out to be 0.073; in assay [4], 0.33. Further, the results for the Emax in assay [2] and in assay [6] were 12.5% and 9.5%, respectively. Further, the concentration for a half-maximal effect (EC50) in assay [3] (read-out: EC50) amounted to 25 nM. Moreover, the outcome in assay [9] was Active.

For the compound `Cc1ccc(Oc2cccc(COc3ccccc3CCC(=O)O[C@@H]3CCCO[C@@H]3COP(=O)(O)OC[C@H](N)C(=O)O)c2)cc1`, the EC50 result in assay [3] (hek293-a) was “Not Active”; in [7] (read-out: EC50) it was 77 nM. This compound gave an Intrinsic activity in [4] of 1.9. Also, the outcome in assay [5] was Active. Also, in assay [6], the Emax was 16%.

`CCCCCCCCCCCOc1ccccc1CCC(=O)OCc1cccc(OP(=O)(O)OC[C@H](N)C(=O)O)c1` gave an Intrinsic activity in assay [1] of 0.23. Besides, the Emax in assay [2] worked out at 10.8%. The results for the EC50 in assay [3] (read-out: EC50) and in assay [7] (hek293-a) were 6.7 nM and “Not Active”, respectively. In addition, in assay [9], the outcome was Active.

With `N[C@@H](COP(=O)(O)OC[C@H]1OCCC[C@H]1OC(=O)CCc1ccccc1OCc1cccc(Oc2ccccc2)c1)C(=O)O`, the Intrinsic activity result in [1] was “inactive”. For the same compound, the Ratio EC50 in the assay with HEK293-A was determined as 100. Moreover, the Emax result in assay [2] is “inactive”. The EC50 was above 1000 nM in [3] (read-out: EC50) and 190 nM in assay [7] (read-out: EC50). This compound displayed an Intrinsic activity in assay [4] of 0.85. Also, the outcome in assay [8] and in assay [9] was inactive. In addition, in assay [5], the result was Active. Further, the Emax in assay [6] was determined as 17.7%.

Consider `CCCCCCCCCCCOc1ccccc1CCC(=O)OCc1ccc(OP(=O)(O)OC[C@H](N)C(=O)O)cc1`, for which, in assay [1], the Intrinsic activity entry is “inactive”. The Emax result in assay [2] is “inactive”. For the same compound, the EC50 in [3] (read-out: EC50) was above 1000 nM; in assay [7] (hek293-a), “Not Active”. For the same compound, the result in assay [9] was inactive.

`CCCCCCCCCCCOc1ccccc1CCC(=O)OCc1ccccc1OP(=O)(O)OC[C@H](N)C(=O)O`: the Intrinsic activity in assay [1] was 0.02; in assay [4] it was 0.2. The maximal response (Emax) in assay [2] stood at 5.8%; in assay [6], 5.9%. Further, the values for the concentration for a half-maximal effect (EC50) in [3] (read-out: EC50) and in assay [7] (read-out: EC50) were 45 nM and 700 nM, respectively. In addition, in assay [9], the result was Active.

For the compound `N[C@@H](COP(=O)(O)O[C@@H]1CCCO[C@@H]1COC(=O)CCc1ccccc1OCc1cccc(Oc2ccc(Cl)cc2)c1)C(=O)O`, the Intrinsic activity result in assay [1] was “inactive”. The Emax entry in [2] is “inactive”. Besides, the EC50 is above 1000 nM in assay [3] (read-out: EC50) and 37 nM in assay [7] (read-out: EC50). This compound also displayed an Intrinsic activity in [4] of 3.8. Moreover, the outcome in [5] was Active. Besides, the maximal effect (Emax) in assay [6] is 16.6%.
